# Screening results (PubChem)
# CAL PDZ FP-1: blocks peptide binding to human CAL PDZ domain | purified CAL PDZ, TMR-peptide fluorescence polarization, 1 h | actives 0.02% (n = 330,000) | Q9HD26 | AID 504414 | inhibition, % at 20 µM;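 active = highest replicate inhibition of at least 40%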;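 note: plate controls were DMSO neutral control wells for no effect and unlabeled competitor peptide control wells for full effect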
#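 Material – purified CerCALP PDZ construct · Detection – FP readout, S and P plane fluorescence · Measure – percent inhibition from loss of millipolarization · Controls – unlabelled peptide for full inhibition, DMSO wells as neutral · Probe or stimulus – TMR-labelled reporter peptide T*-PRC34 bound in PDZ groove · Times – 1 h at RT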
# DDE Tn6 FP inh: disrupts Tn6 cyclic peptide binding to fibrin D-Dimer-E complex; inhibition, % at 8.3 µM; Fibrin DD(E) TRITC-Tn6 fluorescence polarization displacement; actives 0.21% (n = 370,000); AID 720509; P02675;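 active = inhibition above a per-campaign cutoff: mean of compounds within control limits plus 3 SD, cut at about 15% in these data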;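 note: 0% = median of all compound wells on the plate and 100% = blocking peptide control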
# ARNT TACC3 PPI: disruptors of human ARNT/TACC3 interaction | Q9Y6A5 | AlphaScreen His-ARNT PAS-B/GST-TACC3 binding, luminescence; TACC3 fragment carries E629A point mutation | inhibition, % at 9.99 µM | actives 0.66% (n = 390,000);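 active = mean inhibition of replicates at least 50% and at least half of replicates each reaching 50%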;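 note: 0% = complete ARNT plus TACC3 wells and 100% = ARNT alone without TACC3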
# GRK2 inh: human GRK2 inhibition via aptamer displacement; actives 0.59% (n = 330,000); P25098; bead flow cytometry, FAM-aptamer displacement from GRK2; inhibition of aptamer binding, % at 10 µM;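 active = inhibition of aptamer binding above 40%, roughly 3 SD of noise, on plates passing a quality check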;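 note: median bead fluorescence of bound FAM aptamer so fluorescent compounds give negative values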
# Target sequence (P25098 whole entry, looked up): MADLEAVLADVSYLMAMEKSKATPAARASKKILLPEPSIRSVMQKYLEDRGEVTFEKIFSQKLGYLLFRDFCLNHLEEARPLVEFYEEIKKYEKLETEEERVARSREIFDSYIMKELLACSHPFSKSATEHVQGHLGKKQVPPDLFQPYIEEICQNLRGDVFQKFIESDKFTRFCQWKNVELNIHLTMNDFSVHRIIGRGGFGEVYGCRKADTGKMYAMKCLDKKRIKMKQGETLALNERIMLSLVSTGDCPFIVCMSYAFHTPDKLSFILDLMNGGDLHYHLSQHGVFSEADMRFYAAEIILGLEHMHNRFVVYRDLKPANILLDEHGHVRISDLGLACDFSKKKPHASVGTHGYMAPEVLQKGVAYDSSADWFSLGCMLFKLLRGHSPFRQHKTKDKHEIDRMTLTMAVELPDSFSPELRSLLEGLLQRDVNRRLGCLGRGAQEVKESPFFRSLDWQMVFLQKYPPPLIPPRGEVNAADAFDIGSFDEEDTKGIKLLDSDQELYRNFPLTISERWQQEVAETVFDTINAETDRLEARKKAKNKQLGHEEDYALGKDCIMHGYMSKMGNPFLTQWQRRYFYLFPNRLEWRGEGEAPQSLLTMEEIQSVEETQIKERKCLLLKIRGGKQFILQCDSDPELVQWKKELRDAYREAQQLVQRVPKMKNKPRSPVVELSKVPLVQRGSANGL
# CAL PDZ FP-2: CAL PDZ (human) peptide binding inhibition | Q9HD26 | purified CAL PDZ, TMR-peptide fluorescence polarization, 1 h | inhibition, % at 24.9 µM | actives 0.92% (n = 300,000);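 active = mean inhibition of at least 30% with at least half of replicates also reaching 30%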;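 note: 0% = DMSO neutral control and 100% = excess unlabeled competitor peptide PRC23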
# Tn7 DDE FP: DD(E)-Tn7 binding inhibition, primary FP screen; inhibition, % at 8.3 µM; actives 0.13% (n = 370,000); AID 720508; P02675; FP displacement of FITC-Tn7 peptide from fibrin DD(E); 0% = median of compound wells per plate;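 active = inhibition above the mean of compounds falling within the control limits plus 3 SD of them, cut at about 14% in these data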;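 note: 0% = plate median of compound wells and 100% = 10 µM Aha-Tn7 peptide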
#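 Assay system: human fibrin DD(E). Input: DD(E) 2 µM final. Medium: Tris buffer with calcium and detergent, pH 7.8. Compound dosing: single point at 8.3 µM. Timing: 10 min plus 3 h, room temperature. Technique: fluorescence polarization of the labelled Tn7 tracer. Read-out: percent inhibition. Replicates: singlicate testing.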
# * hit, by the source's call; . = no result shown; + = active, no number. This is a sample that favours compounds with a hit; in the whole collection about 1.8% have one here.
SMILES,CAL PDZ FP-1,DDE Tn6 FP inh,ARNT TACC3 PPI,GRK2 inh,CAL PDZ FP-2,Tn7 DDE FP
COc1ccc(S(=O)(=O)Nc2ccc3c(c2)C(=O)N([C@H](C)CO)C[C@H](C)[C@H](CN(C)Cc2ccc4c(c2)OCO4)OCCCC[C@H](C)O3)cc1,.,.,8.2,.,.,.
CCOC(=O)C1CCN(c2nc(N)c3c(N)nc(SCC(=O)O)cc3c2C#N)CC1,1.5,-2.5,51.5*,.,-5.2,3.1
Cc1cc(Cl)cc(C)c1OCC(=O)NC1CCCCCC1,-0.4,0.4,.,0.0,48.5*,-3.6
COc1ccc(S(=O)(=O)N(C)C[C@@H]2Oc3ccc(NC(=O)Cc4ccccc4)cc3CC(=O)N([C@@H](C)CO)C[C@@H]2C)cc1,.,.,0.2,.,.,.
CNC(=S)NNC(=O)c1cccn(Cc2ccc(Cl)cc2Cl)c1=O,.,11.8,.,4.0,.,3.5
C[C@@H]1CN([C@@H](C)CO)S(=O)(=O)c2ccc(C#CC3(O)CCCC3)cc2O[C@H]1CN(C)C(=O)c1cccnc1,.,.,-5.3,.,.,.
CCC(CO)NCc1ccc(OC2CCCC2)cc1 (stereo not given),-0.4,-2.9,-11.6,0.0,46.9*,-2.3
CC1=NN(c2cc(Cl)c(S(=O)(=O)O)cc2Cl)C(=O)C1,-0.4,2.2,30.0*,.,1.0,1.1
COc1ccc(NC(=O)N(C)C[C@@H]2OCCCC[C@H](C)Oc3ccc(NC(=O)NC4CCCCC4)cc3C(=O)N([C@@H](C)CO)C[C@@H]2C)cc1,.,.,-10.2,.,.,.
CCC(=O)N[C@H]1CC[C@@H](CC(=O)NCc2ccccc2F)O[C@H]1CO,.,.,-1.3,.,.,.
Cc1nc(SCC(=O)Nc2cccc(Cl)c2)n[nH]1,0.4,6.9,-10.4,1.0,0.9,-7.6
O=C(O)COc1ccccc1/C=N/NC(=O)CSc1nnc(SCc2ccc(Cl)cc2)s1,-0.9,3.9,0.2,2.0,-9.9,-5.8
O=C(Cn1c(=O)oc2cc(S(=O)(=O)N3CCCC3)ccc21)Nc1ccccn1,.,5.0,.,.,.,-0.9
O=C(Nc1nnc(-c2ccccn2)o1)c1cccc(Cl)c1,-1.8,4.2,52.2*,1.0,-0.8,-3.5
O=C(COc1cc(Cl)ccc1Cl)Nc1nnc(C2CC2)s1,-0.5,-6.1,1.6,4.0,37.3*,-6.4
O=S(=O)(N[C@@H]1CC[C@H](CCn2cc(-c3ccccn3)nn2)O[C@@H]1CO)c1cccc(F)c1,.,.,91.5*,.,.,.
CC(C)N1CCC2(CC1)C(C#N)=C(N)NC(S)=C2C#N,.,.,.,58.0*,.,.
COc1ccc(C2=Nn3c(nnc3-c3ccccc3OC)SC2)cc1OC,-5.1,-4.5,17.6,0.0,-8.5,0.3
O=C(Nc1ccc2c(c1)nc1n2CCN(Cc2ccccc2)C1)c1cccs1,-2.8,-6.6,42.5*,0.0,0.0,-0.5
C(=N\Nc1nncn1/N=C/c1ccco1)/c1ccco1,0.0,1.1,64.3*,0.0,.,0.0
Cc1ccc(NCc2ccccc2O)cc1,-0.9,3.7,-8.4,0.0,.,3.9
C[C@H](CO)N1C[C@H](C)[C@@H](CN(C)C(=O)Cc2cccnc2)Oc2ncc(-c3cncnc3)cc2C1=O,.,.,-5.2,.,.,.
CCC(CO)NCc1ccc(Br)cc1 (stereo not given),-3.1,-3.7,.,0.0,-0.5,1.0
OC(CNCC1CCCO1)Cn1c2ccc(Cl)cc2c2cc(Cl)ccc21 (stereo not given),-1.2,1.8,5.0,0.0,43.8*,7.5
COc1cccc2cc(C(=O)N(Cc3ccccc3)CC3CCCO3)c(=O)oc12 (stereo not given),-0.7,1.3,-8.9,0.0,43.2*,-7.7
